Data from ChEMBL document CHEMBL4765431, “Novel phthalide derivatives: Synthesis and anti-inflammatory activity in vitro and in vivo” (Eur J Med Chem, 2020).
Active and inactive are the calls of the source. No cut-off for these calls is given here.

What was measured:
RAW264.7 [1] = assay: Cytotoxicity against mouse RAW264.7 cells assessed as reduction in cell viability at 20 uM incubated for 24 hrs by MTT assay; type: cell-based; details: raw264.7, 24 h
Procedure, shortened: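 RAW264.7 cells (1 × 10^4/well, used 24 h after seeding) exposed to 20 µM for 24 h. MTT (5 mg/mL stock) added for 4 h, supernatant removed, crystals dissolved in DMSO with 10–15 min shaking, absorbance at 492 nm.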

RAW264.7 [2] = assay: Antiinflammatory activity in mouse RAW264.7 cells assessed as inhibition of LPS-induced nitric oxide production at 10 uM preincubated for 1 hr followed by LPS stimulation and measured after 24 hrs by Griess reagent-based assay relative to control; type: functional; details: time 25 hrs
Procedure, shortened: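 RAW264.7 cells (7 × 10^4/well, used 24 h after seeding) in DMEM with 10% heat-inactivated FBS, 37 °C, 5% CO2. Pretreated 1 h with compound (10 µM screen; 0.625–10 µM dose series), then LPS 0.5 µg/mL for 24 h. Supernatant mixed 1:1 with Griess reagent, 15 min at room temperature, absorbance read at […].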

RAW264.7 [3] = assay: Antiinflammatory activity in mouse RAW264.7 cells assessed as inhibition of LPS-induced nitric oxide production preincubated for 1 hr followed by LPS stimulation and measured after 24 hrs by Griess reagent-based assay; type: functional, cell-based
RAW264.7 [4] = assay: Cytotoxicity against mouse RAW264.7 cells assessed as reduction in cell viability incubated for 24 hrs in presence of LPS by MTT assay; type: cell-based; details: RAW264.7, 24 h
RAW264.7 [5] = assay: Cytotoxicity against mouse RAW264.7 cells assessed as reduction in cell viability incubated for 24 hrs in absence of LPS by MTT assay; type: cell-based; details: RAW264.7, 24 h
Rattus norvegicus [6] = assay: Antiarthritic activity in Sprague-Dawley rat model of arthritis assessed as decrease in CFA-induced synovial hyperplasia at 60 mg/kg, ig administered daily for 28 days starting from 14 days post-immunization and measured every 3 days by H and E staining based histopathological analysis; type: functional, organism-based; details: time 28.0 day
Rattus norvegicus [7] = assay: Antiarthritic activity in Sprague-Dawley rat model of CFA-induced arthritis assessed as intact joint cavity at 60 mg/kg, ig administered daily for 28 days starting from 14 days post-immunization and measured every 3 days by H and E staining based histopathological analysis; type: functional, organism-based; details: time 28.0 day

| Compound | Activity (RAW264.7 [1]) | inhibition at 10 µM (RAW264.7 [2]) | IC50 (RAW264.7 [3]) | IC50 (RAW264.7 [4]) | IC50 (RAW264.7 [5]) | Activity (Rattus norvegicus [6]) | Activity (Rattus norvegicus [7]) |
| --- | --- | --- | --- | --- | --- | --- | --- |
| COc1cc(OC)c2c(c1)C(C(O)c1ccc(OCc3ccc(C)cc3)cc1)OC2=O (stereo unspecified) | Non-Toxic | 82.1% | 3.12 µM | > 40 µM | > 40 µM | – | – |
| COc1cc(OC)c2c(c1)C(C(O)c1ccc(OCCOc3ccccc3)cc1)OC2=O (stereo unspecified) | Non-Toxic | 41.2% | > 10 µM | > 40 µM | > 40 µM | – | – |
| COc1cc(OC)c2c(c1)/C(=C/c1ccc(OCc3ccccc3)cc1)OC2=O | Non-Toxic | 44.3% | > 10 µM | > 40 µM | > 40 µM | – | – |
| CCCCOc1ccc(C(O)C2OC(=O)c3c(OC)cc(OC)cc32)cc1 (stereo unspecified) | Non-Toxic | 83.7% | 1.8 µM | > 40 µM | > 40 µM | – | – |
| COCCCOc1ccc(C(O)C2OC(=O)c3c(OC)cc(OC)cc32)cc1 (stereo unspecified) | Non-Toxic | 89.5% | 1.26 µM | > 40 µM | > 40 µM | – | – |
| COCCOc1ccc(C(O)C2OC(=O)c3c(OC)cc(OC)cc32)cc1 (stereo unspecified) | Non-Toxic | 41.4% | > 10 µM | > 40 µM | > 40 µM | – | – |
| C=CCCOc1ccc(C(O)C2OC(=O)c3c(OC)cc(OC)cc32)cc1 (stereo unspecified) | Non-Toxic | 87.2% | 1.33 µM | > 40 µM | > 40 µM | – | – |
| COc1ccc(/C=C2\OC(=O)c3c(OC)cc(OC)cc32)cc1 | Non-Toxic | 36.3% | > 10 µM | > 40 µM | > 40 µM | – | – |
| COc1cc(OC)c2c(c1)C(C(O)c1ccc(OCc3ccccc3)cc1)OC2=O (stereo unspecified) | Non-Toxic | 41.2% | > 10 µM | > 40 µM | > 40 µM | – | – |
| CCCCCCOc1ccc(C(O)C2OC(=O)c3c(OC)cc(OC)cc32)cc1 (stereo unspecified) | Non-Toxic | 62.2% | 5.36 µM | > 40 µM | > 40 µM | – | – |
| COc1cc(OC)c2c(c1)C(C(O)c1ccc(OCc3ccc(Br)cc3)cc1)OC2=O (stereo unspecified) | Non-Toxic | 68.1% | 6.53 µM | > 40 µM | > 40 µM | – | – |
| COc1cc(OC)c2c(c1)/C(=C/c1ccc(OCc3ccc(F)cc3)cc1)OC2=O | Non-Toxic | 48.2% | > 10 µM | > 40 µM | > 40 µM | – | – |
| CCOc1ccc(C(O)C2OC(=O)c3c(OC)cc(OC)cc32)cc1 (stereo unspecified) | Non-Toxic | 43.2% | > 10 µM | > 40 µM | > 40 µM | – | – |
| COc1ccc2c(c1)c(CC(=O)O)c(C)n2C(=O)c1ccc(Cl)cc1 [INDOMETHACIN] | – | 61.6% | > 10 µM | > 40 µM | > 40 µM | – | – |
| O=C1OC(Cc2nc(-c3ccccc3)no2)c2ccccc21 (stereo unspecified) | Non-Toxic | 13% | > 10 µM | > 40 µM | > 40 µM | – | – |
| COc1ccc(C(O)C2OC(=O)c3c(OC)cc(OC)cc32)cc1 (stereo unspecified) | Non-Toxic | 38.7% | > 10 µM | > 40 µM | > 40 µM | – | – |

| Compound | Activity (RAW264.7 [1]) | inhibition at 10 µM (RAW264.7 [2]) | IC50 (RAW264.7 [3]) | IC50 (RAW264.7 [4]) | IC50 (RAW264.7 [5]) | Activity (Rattus norvegicus [6]) | Activity (Rattus norvegicus [7]) |
| --- | --- | --- | --- | --- | --- | --- | --- |
| O=C1OC(Cc2nc(-c3ccc(Oc4ccccc4)cc3)no2)c2ccccc21 (stereo unspecified) | Non-Toxic | 10% | > 10 µM | > 40 µM | > 40 µM | – | – |
| O=C1OC(Cc2nc(Cc3ccccc3)no2)c2ccccc21 (stereo unspecified) | Non-Toxic | 25.1% | > 10 µM | > 40 µM | > 40 µM | – | – |
| COc1cc(OC)c2c(c1)C(C(O)c1ccc(OCc3ccc(OC(F)(F)F)cc3)cc1)OC2=O (stereo unspecified) | Non-Toxic | 62.8% | 8.14 µM | > 40 µM | > 40 µM | – | – |
| COc1cc(OC)c2c(c1)C(C(O)c1ccc(OCc3ccc(OC(F)F)cc3)cc1)OC2=O (stereo unspecified) | Non-Toxic | 67.6% | 5.03 µM | > 40 µM | > 40 µM | – | – |
| O=C1OC(Cc2nc(-c3ccc(-c4ccccc4)cc3)no2)c2ccccc21 (stereo unspecified) | Non-Toxic | 25.2% | > 10 µM | > 40 µM | > 40 µM | – | – |
| COc1cc(OC)c2c(c1)C(C(O)c1ccc(OCC3CCCCC3)cc1)OC2=O (stereo unspecified) | Non-Toxic | 27.4% | > 10 µM | > 40 µM | > 40 µM | – | – |
| Cc1noc(CC2OC(=O)c3ccccc32)n1 (stereo unspecified) | Non-Toxic | 24.3% | > 10 µM | > 40 µM | > 40 µM | – | – |
| COc1cc(OC)c2c(c1)C(C(O)c1ccc(OCC(C)C)cc1)OC2=O (stereo unspecified) | Non-Toxic | 48.6% | > 10 µM | > 40 µM | > 40 µM | – | – |
| CCOCCOc1ccc(C(O)C2OC(=O)c3c(OC)cc(OC)cc32)cc1 (stereo unspecified) | Non-Toxic | 42.9% | > 10 µM | > 40 µM | > 40 µM | – | – |
| COc1cc(OC)c2c(c1)C(C(O)c1ccc(OCc3ccc(C#N)cc3)cc1)OC2=O (stereo unspecified) | Non-Toxic | 60.8% | 7.36 µM | > 40 µM | > 40 µM | – | – |
| CCCOc1ccc(C(O)C2OC(=O)c3c(OC)cc(OC)cc32)cc1 (stereo unspecified) | Non-Toxic | 53.2% | 9.26 µM | > 40 µM | > 40 µM | – | – |
| COCCCCOc1ccc(C(O)C2OC(=O)c3c(OC)cc(OC)cc32)cc1 (stereo unspecified) | Non-Toxic | 50.3% | 8.21 µM | > 40 µM | > 40 µM | – | – |
| COC1=C[C@@H]2[C@@H]3Cc4ccc(OC)c(O)c4[C@]2(CCN3C)CC1=O | – | – | – | – | – | Active | Active |
| COc1cc(OC)c2c(c1)C(C(O)c1ccc(OCc3ccc(Cl)cc3)cc1)OC2=O (stereo unspecified) | Non-Toxic | 75.1% | 4.32 µM | > 40 µM | > 40 µM | – | – |
| COc1cc(OC)c2c(c1)C(C(O)c1ccc(O)cc1)OC2=O (stereo unspecified) | Non-Toxic | 46.1% | > 10 µM | > 40 µM | > 40 µM | – | – |
